Assay outcomes deposited in PubChem BioAssay by several laboratories.
proCasp3 act: activators of human procaspase-3. P42574. recombinant procaspase-3 D3A, Ac-DEVD-pNA absorbance 405 nm. activation, % at 8.5 µM. actives 0.11% (n = 330,000);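 active = activation above the mean of all tested compounds plus 3 SD, cut at about 21% in these data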;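 also: 0% = DMSO alone and 100% = DMSO wells spiked with extra 5 µM PC-3 D3A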
Target sequence (P42574 whole entry D9A/D28A/D175A): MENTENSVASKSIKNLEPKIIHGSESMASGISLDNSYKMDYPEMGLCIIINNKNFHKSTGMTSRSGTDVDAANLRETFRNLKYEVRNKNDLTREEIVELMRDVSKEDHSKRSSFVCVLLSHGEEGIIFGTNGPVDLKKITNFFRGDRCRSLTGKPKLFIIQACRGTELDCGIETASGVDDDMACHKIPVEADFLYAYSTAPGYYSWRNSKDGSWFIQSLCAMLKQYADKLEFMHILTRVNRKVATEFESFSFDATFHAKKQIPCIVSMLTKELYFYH
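Evaluation: percent activation relative to control range; Material: Procaspase-3 D3A mutant, all three cleavage aspartates alanine; Compound: single dose, 8.5 µM nominal compound, 0.8% DMSO; Replication: one well per compound; Signal: absorbance at 405 nm, 0 and 120 min; Schedule: 1 h preincubation plus 2 h reaction at 25 °C.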
CHT block: inhibitors of human choline transporter CHT; Q9GZV3; CHT-expressing cells, membrane potential dye, choline response; hits give low values; B-score at 10 µM; actives 0.86% (n = 310,000); AID 488975;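 active = B-score over 3 SD under the library average, and starting fluorescence ratio not unusually high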;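 also: choline stimulus applied at its EC90 after an EC20 pre-addition; B-score computed on integrated fluorescence ratio after choline addition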
proCasp7 act: activates human procaspase-7, counter-screen for procaspase-3 activators. recombinant procaspase-7, Ac-DEVD-pNA absorbance 405 nm; D23A/D198A/D206A triple mutant, cannot self-cleave; scale: DMSO 0, 5 µM enzyme 100. activation, % at 8.5 µM. actives 0.093% (n = 330,000);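 active = percent activation above the screen-wide mean plus 3 SD, cut at about 25% in these data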
Target sequence (P55210 whole entry D23A/D198A/D206A): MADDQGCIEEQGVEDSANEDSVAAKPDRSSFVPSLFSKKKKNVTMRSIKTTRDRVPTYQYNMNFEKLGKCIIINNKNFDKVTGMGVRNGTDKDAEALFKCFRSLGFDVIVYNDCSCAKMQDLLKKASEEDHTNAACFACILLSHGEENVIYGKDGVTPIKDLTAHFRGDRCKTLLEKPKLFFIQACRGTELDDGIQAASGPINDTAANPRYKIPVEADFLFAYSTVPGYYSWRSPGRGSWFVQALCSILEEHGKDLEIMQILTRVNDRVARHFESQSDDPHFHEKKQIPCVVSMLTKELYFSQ
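Test system: Procaspase-7 triple mutant (PC-7 D3A). Also added: Ac-DEVD-pNA substrate, 400 µM as added. Schedule: 1 h enzyme–compound preincubation and 2 h substrate reaction, both 25 °C. Signal: p-Nitroaniline absorbance at 405 nm, read at 0 and 120 min. Control set: low DMSO alone, high DMSO plus 5 µM PC-7.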
CHT allo act: allosterically activates the human high affinity choline transporter. Q9GZV3. CHT-expressing cells, membrane potential dye, choline EC20; hits give high values; LV-AA mutant CHT in HEK293 cells. B-score at 10 µM. actives 0.49% (n = 310,000). AID 488977;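 active = initial fluorescence not abnormally high and integrated response B-score, plate-corrected, over 3 SD above library mean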
CHT activ conf: confirmation of human choline transporter (CHT) activators | shares compounds with CHT allo act | CHT-expressing cells, membrane potential dye fluorescence (FDSS); % of choline EC20–EC90 response window; HEK293 expressing CHT LV-AA mutant; choline added at its EC20 | activation, % at 10 µM | actives 91% (n = 2,500);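 active = primary screen active, with duplicate mean activation above negative control mean plus 3 SD, cut at about 11% in these data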
HEK293 MP dye: activity in parental HEK293 cells lacking CHT; shares compounds with CHT allo act; membrane potential dye fluorescence (FDSS); measured after EC20 choline addition; ratio readout change at 10 µM, hits read low; actives 62% (n = 2,500);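 active = duplicate-averaged ratio beyond 3 SD from buffer wells, up or down, though filed actives are nearly all decreases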
The depositor's hits bear a star; i = inactive; . = no result shown. Rows were chosen to be rich in hits. Some 1.3% of all compounds tested hit in one or more screens of this group.

SMILES	proCasp3 act	CHT block	proCasp7 act	CHT allo act	CHT activ conf	HEK293 MP dye
CCCCN(CC)C(=S)Nc1ccc2nc(N3CCN(C)CC3)cc(C)c2c1	-5	i	-6	i	26*	-26*
COc1cc(N)c(C(O)c2nccc3cc(OC)c(OC)cc23)cc1OC (stereo not given)	-1	i	-1	i	70*	-51*
CCN(CC)c1nc(N)c2c(N)nc3c(c2c1C#N)CC(c1ccccc1)O3 (stereo not given)	-7	i	-5	6.5*	26*	i
COc1ccc(CNC(=O)CN(C)S(=O)(=O)c2ccc3c(c2)c(=O)n(C)c(=O)n3C)cc1	6	i	1	i	.	.
COc1ccc(Cl)cc1C(=O)NNC(=O)c1[nH]c(C)c(C(C)=O)c1C	6	.	-3	.	.	.
O=C(Nc1cc([N+](=O)[O-])ccc1C(=O)NCCN1CCOCC1)c1ccccc1	2	i	0	i	.	.
N=c1c2c(n(Cc3ccc(Cl)cc3)c3c1CCC3)CCC2	-5	i	8	8.1*	51*	-42*
Cc1ccc(F)cc1CNC(=O)C1CCC(=O)N(C2CC2)C1 (stereo not given)	2	i	-4	i	.	.
CCOC(=O)c1ccc(NC(=O)CSc2nc(NC(=O)c3ccccc3)c3c(C)c(C)oc3n2)cc1	-8	i	4	i	.	.
Cc1c(Cl)cccc1NC(=O)CCN1CCN(C)CC1	2	i	6	i	.	.
COc1ccc(C(=O)c2ccc(OC)c(OC)c2)cc1OC	5	i	-2	i	.	.
O=C(CC(C(=O)O)C1CCCO1)NCc1ccccc1 (stereo not given)	6	i	6	i	.	.
COc1cccc(NC(=O)N2CCCC2C(=O)NC23CC4CC(CC(C4)C2)C3)c1 (stereo not given)	7	i	-7	i	.	.
COc1cc(/C=C/C(=O)OCC(=O)N2CCCC2)ccc1OCC#N	-15	.	-32	.	.	.
O=C(COC(=O)CCC(=O)c1ccc(F)cc1)Nc1ccc(Cl)cn1	4	.	9	.	.	.
Cc1cc(C)cc(NC(=O)CSc2nc(N)c(NC(=O)c3ccc(Br)o3)c(=O)[nH]2)c1	-3	i	-3	i	.	.
O=C(CSc1nc2ccccc2c(=O)n1-c1ccc(Cl)cc1)N/N=C/C=C/c1ccccc1[N+](=O)[O-]	-3	i	5	7.7*	13*	i
CCN1CCc2nc(NC(=O)C(c3ccccc3)c3ccccc3)sc2C1	0	i	-3	i	17*	i
c1csc(-c2nc3nc4ccccc4nc3n2Cc2ccc3c(c2)OCO3)c1	-8	i	-7	8.7*	15*	i
C=CCNc1nc2ccccc2nc1NS(=O)(=O)c1ccc(Cl)cc1	2	i	-8	i	.	.
CCCCCCCCC1=NCCc2c1[nH]c1ccccc21	-3	i	-2	i	48*	i
CCN1CCN(c2nc3c(C)cccn3c(=O)c2/C=C(\C#N)C(=O)NCCOC)CC1	-3	i	-5	8.7*	60*	-62*
O=C(Nc1ccc2c(c1)CCCN2C(=O)c1ccccc1)c1ccccc1	3	i	-3	i	.	.
Cc1nc2ccc(NC(=O)c3ccccc3)cc2s1	-1	i	-11	i	.	.
CN1C(=O)CS/C1=N\NC(=O)COc1cccc2cccnc12	2	i	0	6.6*	48*	-56*
SMILES	proCasp3 act	CHT block	proCasp7 act	CHT allo act	CHT activ conf	HEK293 MP dye
O=C(c1nn(Cc2ccccc2)c(=O)c2ccccc12)N1CCN(c2ccccn2)CC1	6	i	-2	7.6*	26*	i
CCCC[C@@H]1C[C@H]1[C@@H](NC(=O)c1cccs1)c1ccc(Cl)cc1	4	i	1	i	29*	i
CC1CCN(CCCNc2cc(NCCO)c([N+](=O)[O-])c3nonc23)CC1	6	i	12	i	31*	-62*
CC[n+]1ccc(C)c2cc(P(=O)(c3ccccc3)c3ccccc3)ccc21	-1	i	0	7.8*	58*	-42*
COc1cc(OC)cc(-c2nnc(SCC(=O)N(Cc3ccccc3)C(C)(C)C)o2)c1	-3	i	-4	i	.	.
CCOC(=O)C1CCN(C(=O)CCc2nnc3ccc(N4CCN(C)CC4)nn23)CC1	11	i	-8	8.1*	73*	-72*
N#Cc1cc([N+](=O)[O-])ccc1NCCCn1ccnc1	6	i	-2	7.3*	62*	-59*
Cc1ccc(S(=O)(=O)N(C)CC(=O)NNC(=O)CCNS(=O)(=O)c2cccc(C)c2)cc1	13	.	23	.	.	.
COc1ccc2[nH]c3c(c2c1)CCN1C(=O)C(CC(=O)NCCCn2ccnc2)C[C@H](C(=O)N2CCOCC2)[C@@]31C (stereo not given in full)	-7	.	-5	.	.	.
Cc1cc(C)n2ncc(C(=O)NCc3cccnc3)c2n1	12	i	11	i	42*	-38*
Cc1cccc(NC(=O)c2cccc(NC3=NC4CS(=O)(=O)CC4S3)c2)c1 (stereo not given)	6	i	8	i	.	.
CC(=O)NCCc1nc2ccccc2n1CCOc1cccc(C)c1	2	i	-3	i	.	.
O=C(NC1CCSc2ccccc21)c1ccc([N+](=O)[O-])cc1 (stereo not given)	2	i	-1	i	.	.
COc1ccc(C[C@H]2CN3C(=NC[C@@H]3Cc3ccccc3)N2CCNC(=O)CCC2CCCCC2)cc1	0	i	-7	9.6*	20*	i
Cc1cc(C)n2nc(-c3cccnc3)nc2n1	8	i	5	i	48*	-51*
CC(C)NS(=O)(=O)c1ccc(NCCCn2ccnc2)c([N+](=O)[O-])c1	2	i	-11	i	.	.
Cc1cc(C)cc(NC(=O)C2CCCN2S(=O)(=O)c2ccc3c(c2)n(C)c(=O)c(=O)n3C)c1 (stereo not given)	6	i	1	i	.	.
CCOC(=O)C1=C(COC(=O)c2ccc3ccccc3c2O)NC(=O)NC1C (stereo not given)	0	.	-15	.	.	.
CC1=C(c2ccccc2)SC2=NCCN21	.	i	.	i	55*	-56*
CCCC1=NN2C(=N)/C(=C\c3ccc(OCCOc4ccc(NC(C)=O)cc4)c(OC)c3)C(=O)N=C2S1	-3	i	4	i	.	.
Cc1cccc(N2CCN(C(=O)CCCCCn3c(=S)[nH]c4ccc(N5CCOCC5)cc4c3=O)CC2)c1C	-1	i	12	i	.	.
O=C(CSc1nc(=O)n2ccccc2n1)Nc1ccc2c(c1)OCO2	-7	i	-2	i	.	.
